Laboratory results from ChEMBL document CHEMBL2346559, “Optimization of benzoxazole-based inhibitors of Cryptosporidium parvum inosine 5'-monophosphate dehydrogenase” (J Med Chem, 2013).
Blank lines part the entries; values can stand above or below the compound they belong to.

What was measured:
Toxoplasma gondii [1] = test: Antiparasitic activity against transgenic Toxoplasma gondii expressing Cryptosporidium parvum IMPDH; format: functional, organism-based
How it was run: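 Engineered T. gondii strain that depends on CpIMPDH for guanine nucleotide synthesis, run alongside the wild-type RH strain, whose native eukaryotic IMPDH also gauges host-cell cytotoxicity. Antiparasitic EC50 is the average of three independent determinations unless otherwise stated, with some values from two determinations.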

[2] = target: T1, Inosine-5'-monophosphate dehydrogenase (Cryptosporidium parvum, UniProt Q8T6T2); test: Inhibition of Cryptosporidium parvum N-terminal His6-tagged IMPDH-mediated NADH production expressed in Escherichia coli BL21(DE3) preincubated for 5 mins prior to substrate addition by fluorescence assay in presence of BSA
T1 sequence (Q8T6T2 whole entry): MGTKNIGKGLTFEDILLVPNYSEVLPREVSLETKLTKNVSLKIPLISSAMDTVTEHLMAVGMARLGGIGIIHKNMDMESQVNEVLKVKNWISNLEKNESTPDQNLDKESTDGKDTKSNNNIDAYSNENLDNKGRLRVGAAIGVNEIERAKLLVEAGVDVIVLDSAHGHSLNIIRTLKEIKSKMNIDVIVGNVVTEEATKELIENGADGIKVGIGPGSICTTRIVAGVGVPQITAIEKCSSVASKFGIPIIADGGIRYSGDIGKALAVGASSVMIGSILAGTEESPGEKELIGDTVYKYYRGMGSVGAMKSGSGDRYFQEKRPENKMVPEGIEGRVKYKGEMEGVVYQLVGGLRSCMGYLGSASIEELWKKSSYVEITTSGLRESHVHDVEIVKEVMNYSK
How it was run: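 Same CpIMPDH fluorescence assay (10 nM enzyme, 300 μM NAD, 150 μM IMP, pH 8.0 Tris buffer, 25 °C, 5 min inhibitor preincubation), run with 0.05% fatty-acid-free BSA added to gauge nonspecific protein binding. Quadruplicate points; IC50 averaged over three determinations.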

[3] = target: Inosine-5'-monophosphate dehydrogenase 2 (Homo sapiens, UniProt P12268); test: Inhibition of human IMPDH2
Toxoplasma gondii [4] = test: Selectivity ratio of EC50 for wild-type Toxoplasma gondii to EC50 for Toxoplasma gondii expressing Cryptosporidium parvum IMPDH; format: functional
[5] = Cytotoxicity against African green monkey COS cells after 3 days by Alamar blue assay; format: cell-based; conditions: chlorocebus aethiops, read-out: LD50
How it was run: (§1)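 Tested in parallel against HeLa, HEK293, COS and CHO cells. Viability was read as metabolic activity by alamarBlue and expressed as LD50.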

Toxoplasma gondii [6] = test: Antiparasitic activity against wild-type Toxoplasma gondii expressing eukaryotic IMPDH; format: functional, organism-based
[7] = Cytotoxicity against CHO cells after 3 days by Alamar blue assay; format: cell-based, Cricetulus griseus; conditions: chinese hamster, read-out: LD50; how it was run: as §1
[8] = Cytotoxicity against human HEK293 cells after 3 days by Alamar blue assay; format: cell-based; conditions: read-out: LD50; how it was run: as §1
[9] = target: T1, Inosine-5'-monophosphate dehydrogenase; test: Inhibition of Cryptosporidium parvum N-terminal His6-tagged IMPDH-mediated NADH production expressed in Escherichia coli BL21(DE3) preincubated for 5 mins prior to substrate addition by fluorescence assay
[10] = Cytotoxicity against human HeLa cells after 3 days by Alamar blue assay; format: cell-based; conditions: read-out: LD50; how it was run: as §1
Liver [11] = test: Half life in mouse liver microsomes by LC/MS/MS analysis in presence of NADPH; format: ADME, Microsome
How it was run: (§2)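 Incubation with mouse liver microsomes at 37 °C, with and without NADPH. Percent of compound remaining measured at several time points; half-life from a fit to first-order decay.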

Liver [12] = test: Half life in mouse liver microsomes by LC/MS/MS analysis; format: ADME, Microsome; how it was run: as §2

Compound: CC(Oc1ccccc1Cl)C(=O)Nc1ccc2oc(-c3ccncc3)nc2c1 (stereo unspecified)
EC50 (Toxoplasma gondii [1]): 900 nM | IC50 [2]: 50 nM | IC50 [3]: > 5000 nM | Ratio EC50 (Toxoplasma gondii [4]): 3 | CC50 at 72 h [5]: > 50000 nM | EC50 (Toxoplasma gondii [6]): 3000 nM | CC50 at 72 h [7]: > 50000 nM | CC50 at 72 h [8]: 12500 nM | IC50 [9]: 19 nM | CC50 at 72 h [10]: > 50000 nM

Compound: C[C@H](Oc1cccc2ccccc12)C(=O)Nc1ccc2oc(-c3ccncc3)nc2c1
EC50 (Toxoplasma gondii [1]): 400 nM | IC50 [2]: 8 nM | IC50 [3]: > 5000 nM | Ratio EC50 (Toxoplasma gondii [4]): 5 | EC50 (Toxoplasma gondii [6]): 2200 nM | t1/2 (Liver [11]): 30 min

Compound: C[C@H](Nc1cccc(Cl)c1Cl)C(=O)Nc1ccc2oc(-c3ccncc3)nc2c1
IC50 [3]: > 5000 nM | CC50 at 72 h [5]: > 50000 nM | t1/2 (Liver [12]): 110 min | t1/2 (Liver [11]): 44 min | CC50 at 72 h [7]: > 50000 nM | CC50 at 72 h [8]: > 50000 nM | IC50 [9]: 0.5 nM | CC50 at 72 h [10]: > 50000 nM

Compound: C[C@H](Nc1cccc2ccccc12)C(=O)Nc1ccc2oc(-c3ccncc3)nc2c1
IC50 [3]: > 5000 nM | t1/2 (Liver [12]): 27 min | t1/2 (Liver [11]): 18 min | IC50 [9]: 14 nM

Compound: C[C@H](Oc1cccc(Cl)c1Cl)C(=O)Nc1ccc2oc(-c3ccncc3)nc2c1
EC50 (Toxoplasma gondii [1]): 300 nM | IC50 [2]: 3.5 nM | IC50 [3]: > 5000 nM | Ratio EC50 (Toxoplasma gondii [4]): 16 | EC50 (Toxoplasma gondii [6]): 5000 nM | t1/2 (Liver [12]): 12 min | t1/2 (Liver [11]): 9 min | IC50 [9]: 1.2 nM

Compound: C[C@H](Oc1cccc(Cl)c1Cl)C(=O)Nc1ccc2oc(-c3cncs3)nc2c1
EC50 (Toxoplasma gondii [1]): 200 nM | IC50 [2]: 2.3 nM | IC50 [3]: > 5000 nM | Ratio EC50 (Toxoplasma gondii [4]): 15 | EC50 (Toxoplasma gondii [6]): 3300 nM | t1/2 (Liver [12]): 11 min | t1/2 (Liver [11]): 7 min | IC50 [9]: 1.4 nM

Compound: CC(Oc1ccccc1)C(=O)Nc1ccc2oc(-c3ccncc3)nc2c1 (stereo unspecified)
EC50 (Toxoplasma gondii [1]): 4000 nM | IC50 [2]: 50 nM | IC50 [3]: > 5000 nM | Ratio EC50 (Toxoplasma gondii [4]): 2 | EC50 (Toxoplasma gondii [6]): 7000 nM | IC50 [9]: 40 nM

Compound: C[C@H](Oc1cccc([N+](=O)[O-])c1Cl)C(=O)Nc1ccc2oc(-c3ccncc3)nc2c1
EC50 (Toxoplasma gondii [1]): 190 nM | IC50 [2]: 6 nM | IC50 [3]: > 5000 nM | CC50 at 72 h [5]: > 50000 nM | CC50 at 72 h [7]: > 50000 nM | CC50 at 72 h [8]: > 50000 nM | IC50 [9]: 2.3 nM | CC50 at 72 h [10]: > 50000 nM

Compound: C[C@H](Oc1cccc(Cl)c1Cl)C(=O)Nc1ccc2nc(-c3ccncc3)oc2c1
EC50 (Toxoplasma gondii [1]): 20 nM | IC50 [2]: 4 nM | IC50 [3]: > 5000 nM | Ratio EC50 (Toxoplasma gondii [4]): 150 | CC50 at 72 h [5]: > 50000 nM | EC50 (Toxoplasma gondii [6]): 3000 nM | t1/2 (Liver [12]): 9 min | t1/2 (Liver [11]): 10 min | CC50 at 72 h [7]: > 50000 nM | CC50 at 72 h [8]: > 50000 nM | IC50 [9]: 0.6 nM | CC50 at 72 h [10]: > 50000 nM

Compound: C[C@H](Oc1cccc(Cl)c1Cl)C(=O)Nc1ccc2oc(-c3nccs3)nc2c1
EC50 (Toxoplasma gondii [1]): 300 nM | IC50 [2]: 30 nM | IC50 [3]: > 5000 nM | Ratio EC50 (Toxoplasma gondii [4]): 7 | EC50 (Toxoplasma gondii [6]): 2200 nM | IC50 [9]: 17 nM

Compound: C[C@H](Oc1cccc2ccccc12)C(=O)Nc1ccc2oc(-c3ccc[nH]3)nc2c1
EC50 (Toxoplasma gondii [1]): 1000 nM | IC50 [2]: 50 nM | IC50 [3]: > 5000 nM | Ratio EC50 (Toxoplasma gondii [4]): 1.7 | EC50 (Toxoplasma gondii [6]): 1700 nM | IC50 [9]: 26 nM

Compound: CC(Oc1cccc(Cl)c1Cl)C(=O)Nc1ccc2oc(-c3ccncc3)nc2c1 (stereo unspecified)
EC50 (Toxoplasma gondii [1]): 220 nM | IC50 [2]: 11 nM | IC50 [3]: > 5000 nM | Ratio EC50 (Toxoplasma gondii [4]): 40 | CC50 at 72 h [5]: > 50000 nM | EC50 (Toxoplasma gondii [6]): 8000 nM | CC50 at 72 h [7]: > 50000 nM | CC50 at 72 h [8]: > 50000 nM | IC50 [9]: 3 nM | CC50 at 72 h [10]: > 50000 nM

IC50 [3]: > 5000 nM | t1/2 (Liver [12]): 130 min | t1/2 (Liver [11]): 25 min | IC50 [9]: 60 nM
Compound: C[C@@H](C(=O)Nc1ccc2oc(-c3ccncc3)nc2c1)c1cccc(Cl)c1Cl

Compound: COc1ccc(OC(C)C(=O)Nc2ccc3oc(-c4ccncc4)nc3c2)cc1 (stereo unspecified)
EC50 (Toxoplasma gondii [1]): 500 nM | IC50 [2]: 34 nM | IC50 [3]: > 5000 nM | Ratio EC50 (Toxoplasma gondii [4]): >50 | CC50 at 72 h [5]: > 50000 nM | EC50 (Toxoplasma gondii [6]): > 25000 nM | CC50 at 72 h [7]: > 50000 nM | CC50 at 72 h [8]: > 50000 nM | IC50 [9]: 28 nM | CC50 at 72 h [10]: > 50000 nM
